Assay results from ChEMBL document CHEMBL2346664, “Synthesis, characterization and in vitro anticancer evaluation of novel 1,2,4-triazolin-3-one derivatives” (2013).

Columns and labels:
Assay type in all cases: functional
U-251 [1] = assay: Growth inhibition of human U251 cells assessed as cell growth at 10 '-5 M after 48 hrs by sulforhodamine B assay; conditions: U-251, 48 h, read-out: Activity
[2] = Growth inhibition of human […] cells assessed as cell growth at 10 uM after 48 hrs by sulforhodamine B assay; conditions: read-out: Activity
How it was run: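 NCI-60 primary screen at a single dose of 10^-5 M. Output is mean growth percent of treated cells relative to untreated controls, where values between 0 and 100 indicate growth inhibition and values below 0 indicate cytotoxicity. Cells were plated 24 h before drug, incubated 48 h at 37 °C, 5% CO2, and stained with SRB after TCA fixation. Suspension cells were fixed with 80% TCA (16% final).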

HOP-92 = assay: Growth inhibition of human HOP92 cells assessed as cell growth at 10 '-5 M after 48 hrs by sulforhodamine B assay; conditions: HOP-92, 48 h, read-out: Activity
IGROV-1 = assay: Growth inhibition of human IGROV1 cells assessed as cell growth at 10 '-6 M after 48 hrs by sulforhodamine B assay; conditions: IGROV-1, 48 h, read-out: Activity
SK-MEL-5 [3] = assay: Growth inhibition of human SK-MEL-5 cells assessed as cell growth at 10 '-6 M after 48 hrs by sulforhodamine B assay; conditions: SK-MEL-5, 48 h, read-out: Activity
U-251 [4] = assay: Growth inhibition of human U251 cells assessed as growth inhibition at 10 uM after 48 hrs by sulforhodamine B assay; conditions: U-251, 48 h, read-out: GI
TK-10 = assay: Growth inhibition of human TK10 cells assessed as cell growth at 10 '-4 M after 48 hrs by sulforhodamine B assay; conditions: TK-10, 48 h, read-out: Activity
SF-295 = assay: Growth inhibition of human SF295 cells assessed as cell growth at 10 '-6 M after 48 hrs by sulforhodamine B assay; conditions: SF-295, 48 h, read-out: Activity
[5] = Growth inhibition of human HCC2998 cells assessed as cell growth at 10 '-6 M after 48 hrs by sulforhodamine B assay; conditions: HCC 2998, 48 h, read-out: Activity
RXF 393 = assay: Growth inhibition of human RXF393 cells assessed as cell growth at 10 '-7 M after 48 hrs by sulforhodamine B assay; conditions: RXF 393, 48 h, read-out: Activity
[6] = Growth inhibition of human NCI-ADR-RES cells assessed as cell growth at 10 '-7 M after 48 hrs by sulforhodamine B assay; conditions: read-out: Activity
OVCAR-4 = assay: Growth inhibition of human OVCAR4 cells assessed as cell growth at 10 '-4 M after 48 hrs by sulforhodamine B assay; conditions: OVCAR-4, 48 h, read-out: Activity
UACC-257 [7] = assay: Growth inhibition of human UACC257 cells assessed as cell growth at 10 '-4 M after 48 hrs by sulforhodamine B assay; conditions: UACC-257, 48 h, read-out: Activity
SK-MEL-5 [8] = assay: Growth inhibition of human SK-MEL-5 cells assessed as cell growth at 10 '-4 M after 48 hrs by sulforhodamine B assay; conditions: SK-MEL-5, 48 h, read-out: Activity
SF-539 = assay: Growth inhibition of human SF539 cells assessed as cell growth at 10 '-4 M after 48 hrs by sulforhodamine B assay; conditions: SF-539, 48 h, read-out: Activity
HCT-116 = assay: Growth inhibition of human HCT116 cells assessed as cell growth at 10 '-4 M after 48 hrs by sulforhodamine B assay; conditions: HCT-116, 48 h, read-out: Activity
[9] = Growth inhibition of human Hs 578T cells assessed as cell growth at 10 '-5 M after 48 hrs by sulforhodamine B assay; conditions: read-out: Activity
OVCAR-5 = assay: Growth inhibition of human OVCAR5 cells assessed as cell growth at 10 '-5 M after 48 hrs by sulforhodamine B assay; conditions: OVCAR-5, 48 h, read-out: Activity
SK-MEL-5 [10] = assay: Growth inhibition of human SK-MEL-5 cells after 48 hrs by sulforhodamine B assay; conditions: SK-MEL-5, 48 h
Malme-3M = assay: Growth inhibition of human MALME-3M cells after 48 hrs by sulforhodamine B assay
How it was run: (§1)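 NCI 60-cell-line five-dose screen. Cells were plated at 5,000–40,000/well by doubling time and grown 24 h at 37 °C, 5% CO2. Time-zero plates were TCA-fixed. Drug from DMSO stock was tested at 0.01, 0.1, 1, 10 and 100 µM final for 48 h continuous exposure. Read-out was SRB at 515 nm. GI50 is the concentration giving 50% reduction in net protein increase versus untreated control.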

SW-620 = assay: Growth inhibition of human SW620 cells after 48 hrs by sulforhodamine B assay; conditions: SW-620, 48 h
SR = assay: Growth inhibition of human SR cells after 48 hrs by sulforhodamine B assay
MOLT-4 = assay: Growth inhibition of human MOLT4 cells after 48 hrs by sulforhodamine B assay; conditions: MOLT-4, 48 h; how it was run: as §1
UO-31 = assay: Growth inhibition of human UO31 cells assessed as growth inhibition at 10 uM after 48 hrs by sulforhodamine B assay; conditions: UO-31, 48 h, read-out: GI
T47D = assay: Growth inhibition of human T47D cells assessed as cell growth at 10 '-8 M after 48 hrs by sulforhodamine B assay; conditions: read-out: Activity
DU-145 = assay: Growth inhibition of human DU145 cells assessed as cell growth at 10 '-8 M after 48 hrs by sulforhodamine B assay; conditions: DU-145, 48 h, read-out: Activity
786-0 = assay: Growth inhibition of human 786-0 cells assessed as cell growth at 10 '-8 M after 48 hrs by sulforhodamine B assay; conditions: 786-0, 48 h, read-out: Activity
How it was run: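 Percent growth at each of the five concentrations of the 48 h continuous-exposure NCI SRB screen. Drug stocks were in DMSO at 400× the top final concentration and diluted in medium with gentamicin. Growth was calculated as [(Ti-Tz)/(C-Tz)]×100 when Ti ≥ Tz, or [(Ti-Tz)/Tz]×100 when Ti < Tz. Tz plates were fixed at drug addition; untreated wells served as control. Absorbance was read at 515 nm.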

SK-OV-3 = assay: Growth inhibition of human SKOV3 cells assessed as cell growth at 10 '-8 M after 48 hrs by sulforhodamine B assay; conditions: SK-OV-3, 48 h, read-out: Activity
SK-MEL-5 [11] = assay: Growth inhibition of human SK-MEL-5 cells assessed as cell growth at 10 '-5 M after 48 hrs by sulforhodamine B assay; conditions: SK-MEL-5, 48 h, read-out: Activity
UACC-257 [12] = assay: Growth inhibition of human UACC257 cells assessed as cell growth at 10 '-8 M after 48 hrs by sulforhodamine B assay; conditions: UACC-257, 48 h, read-out: Activity
[13] = read-out: LD50 (the source's name)

Compound `Cc1cc(=O)oc2cc(OCCn3c(C)nn(-c4ccc(Cl)cc4)c3=O)ccc12` has a growth at 10 µM (U-251 [1]) of 27%, a growth at 10 µM [2] of 32.9% and a growth at 10 µM (HOP-92) of 55%. It also gave a growth at 1 µM (IGROV-1) of 93%, a growth at 1 µM (SK-MEL-5 [3]) of 47% and an inhibition of growth at 10 µM (U-251 [4]) of 68.6%. It also gave a growth at 100 µM (TK-10) of -3%, a growth at 1 µM (SF-295) of 74% and a growth at 1 µM [5] of 76%. It also gave a growth at 0.1 µM (RXF 393) of 90%, a growth at 0.1 µM [6] of 96% and a growth at 100 µM (OVCAR-4) of 40%. It also gave a growth at 100 µM (UACC-257 [7]) of 53%, a growth at 100 µM (SK-MEL-5 [8]) of 4% and a growth at 100 µM (SF-539) of -12%. For the same compound, the growth at 100 µM (HCT-116) was 23%, the growth at 10 µM [9] was 28% and the growth at 10 µM (OVCAR-5) was 53%. The GI50 (SK-MEL-5 [10]) was 8480 nM, the TGI (SK-MEL-5 [10]) was > 1000 nM and the CC50 (SK-MEL-5 [10]; [13]) was > 1000 nM. For the same compound, the GI50 (Malme-3M) was 3850 nM, the TGI (Malme-3M) was > 1000 nM and the CC50 (Malme-3M; [13]) was > 1000 nM. The GI50 (SW-620) was 2200 nM, the TGI (SW-620) was > 1000 nM and the CC50 (SW-620; [13]) was > 1000 nM. The GI50 (SR) was 4970 nM, the TGI (SR) was 6670 nM and the CC50 (SR; [13]) was > 1000 nM. For the same compound, the GI50 (MOLT-4) was 4710 nM, the TGI (MOLT-4) was > 1000 nM and the CC50 (MOLT-4; [13]) was > 1000 nM. It also gave an inhibition of growth at 10 µM (UO-31) of 57.2%, a growth at 0.01 µM (T47D) of 98% and a growth at 0.01 µM (DU-145) of 111%. The growth at 0.01 µM (786-0) was 103%, the growth at 0.01 µM (SK-OV-3) was 111% and the growth at 10 µM (SK-MEL-5 [11]) was 13%. The growth at 0.01 µM (UACC-257 [12]) was 95%.
